Source: ChEMBL document CHEMBL2321813, “Discovery of allosteric modulators of factor XIa by targeting hydrophobic domains adjacent to its heparin-binding site” (J Med Chem, 2013)
Activity calls are given as the source filed them. The rule behind the calls is not given here.

Tests used:
Coagulation factor XI [1] = molecular target: T1, Coagulation factor XI (Homo sapiens, UniProt P03951); test: Inhibition of human factor 11a using S2366 as substrate assessed as residual protease activity after 10 mins by spectrophotometry
Summary of the method: (§1)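 FXIa at 0.765 nM (final) preincubated 10 min at 37 °C with compound (12 serial dilutions) in 50 mM Tris-HCl pH 7.4, 150 mM NaCl, 0.1% PEG8000, 0.02% Tween80. S2366 (345 μM final) then added. Initial rate read at 405 nm. Fractional residual activity fit to a logistic equation for IC50, Hill slope and ΔY.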

Coagulation factor XI [2] = molecular target: T1, Coagulation factor XI; test: Inhibition of human factor 11a using S2366 as substrate after 10 mins by spectrophotometry; summary of the method: as §1
[3] = molecular target: Chymotrypsinogen A (Bos taurus) (UniProt P00766); test: Inhibition of bovine alpha-chymotrypsin assessed as residual protease activity at 500 uM after 10 mins by spectrophotometry
Homo sapiens [4] = organism: Homo sapiens; test: Ratio of IC50 for human recombinant factor 11a catalytic domain Arg530Ala mutant to IC50 for human recombinant factor XIa catalytic domain
Summary of the method: (§2)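 Recombinant FXI catalytic domain constructs (wild type, Arg530Ala, Lys529Ala/Arg530Ala/Arg532Ala) were expressed stably in HEK-293 cells. […] Inhibition was measured by S2366 hydrolysis in 50 mM Tris-HCl pH 7.4, 150 mM NaCl, 0.1% PEG8000, 0.02% Tween80 at 37 °C. Dose-response data were fit to the logistic equation.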

Coagulation factor XI [5] = molecular target: T1, Coagulation factor XI; test: Inhibition of human recombinant factor 11a catalytic domain transfected in HEK293 cells using S2366 as substrate assessed as residual protease activity at 3 uM after 10 mins by spectrophotometry
Summary of the method: (§3)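 Full-length wild-type FXIa, FXIa catalytic domain, and the Lys529Ala/Arg530Ala/Arg532Ala catalytic domain mutant were recombinant proteins from stably transfected HEK-293 cells, activated with FXIIa. Residual activity was measured by S2366 hydrolysis with 3 μM compound, with or without 30 μM Polybrene.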

Coagulation factor XI [6] = molecular target: T1, Coagulation factor XI; test: Binding affinity to human factor 11a-DEGR by spectrofluorometry
Summary of the method: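 Fluorescence titration of active-site dansylated FXIa (FXIa-DEGR, 250 nM) with aliquots of sulfated QAO in 50 mM Tris-HCl pH 7.4, 150 mM NaCl, 0.1% PEG8000 at 37 °C. Emission monitored at 547 nm (λex 345 nm). Change in fluorescence fit to the Hill equation to give apparent KD.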

Coagulation factor XI [7] = molecular target: T1, Coagulation factor XI; test: Inhibition of human wild type full length factor 11a transfected in HEK293 cells using S2366 as substrate assessed as residual protease activity at 3 uM after 10 mins by spectrophotometry; summary of the method: as §3
[8] = molecular target: Coagulation factor X (Homo sapiens) (UniProt P00742); test: Inhibition of human factor 10a assessed as residual protease activity at 500 uM after 10 mins by spectrophotometry
[9] = molecular target: T2, Serine protease 1 (Bos taurus) (UniProt P00760); test: Inhibition of bovine trypsin assessed as residual protease activity at 500 uM after 10 mins by spectrophotometry
T2 sequence (whole entry): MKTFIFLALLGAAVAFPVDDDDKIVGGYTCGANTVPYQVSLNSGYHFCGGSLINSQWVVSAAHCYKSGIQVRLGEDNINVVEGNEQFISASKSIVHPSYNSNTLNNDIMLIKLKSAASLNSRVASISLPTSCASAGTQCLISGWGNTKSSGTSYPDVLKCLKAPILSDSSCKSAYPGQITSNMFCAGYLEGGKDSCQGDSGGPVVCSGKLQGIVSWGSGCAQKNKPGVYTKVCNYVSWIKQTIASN

[10] = molecular target: Prothrombin (Homo sapiens) (UniProt P00734); test: Inhibition of human thrombin assessed as residual protease activity at 500 uM after 10 mins by spectrophotometry
Homo sapiens [11] = organism: Homo sapiens; test: Ratio of IC50 for human recombinant factor 11a catalytic domain Lys529Ala/Arg530Ala/Arg532Ala triple mutant to IC50 for human recombinant factor XIa catalytic domain; summary of the method: as §2
HEK293 [12] = test: Inhibition of human recombinant factor 11a catalytic domain Lys529Ala/Arg530Ala/Arg532Ala triple mutant transfected in HEK293 cells using S2366 as substrate assessed as residual protease activity at 3 uM after 10 mins by spectrophotometry; summary of the method: as §3
Plasma = test: Anticoagulant activity in human plasma assessed as concentration required to double activated partial thromboplastin time; assay type: functional
Summary of the method: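 Citrated pooled normal human plasma. APTT: 10 μL compound mixed with 90 μL plasma and 100 μL prewarmed APTT reagent (0.2% ellagic acid), incubated 4 min at 37 °C, then clotting started with 100 μL prewarmed 25 mM CaCl2. Vehicle control was deionized water and/or organic vehicle. Clot time was read on a fibrometer. Data fit to a quadratic trend line to get the concentration doubling clotting time. Run in duplicate.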

Coagulation factor XI [13] = molecular target: T1, Coagulation factor XI; test: Inhibition of human recombinant factor 11a catalytic domain; summary of the method: as §2
HEK293 [14] = test: Inhibition of human recombinant factor 11a catalytic domain Lys535Ala/Lys539Ala double mutant transfected in HEK293 cells; assay type: cell-based

Sequence of Coagulation factor X (Homo sapiens) (P00742 41-179 limits assumed): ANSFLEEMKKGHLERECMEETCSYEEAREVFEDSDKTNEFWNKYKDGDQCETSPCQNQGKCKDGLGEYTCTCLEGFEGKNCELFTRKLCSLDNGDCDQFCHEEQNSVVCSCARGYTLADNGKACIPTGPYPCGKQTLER
Sequence of Coagulation factor X (Homo sapiens) (P00742 235-488 limits assumed): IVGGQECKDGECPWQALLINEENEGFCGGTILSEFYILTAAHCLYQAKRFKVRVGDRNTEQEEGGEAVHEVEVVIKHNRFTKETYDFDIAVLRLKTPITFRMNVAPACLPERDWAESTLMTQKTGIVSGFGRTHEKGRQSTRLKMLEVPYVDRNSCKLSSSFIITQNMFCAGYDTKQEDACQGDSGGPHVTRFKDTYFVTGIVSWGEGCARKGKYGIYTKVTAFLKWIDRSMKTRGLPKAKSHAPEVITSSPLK
T1 sequence (P03951 19-387 limits assumed): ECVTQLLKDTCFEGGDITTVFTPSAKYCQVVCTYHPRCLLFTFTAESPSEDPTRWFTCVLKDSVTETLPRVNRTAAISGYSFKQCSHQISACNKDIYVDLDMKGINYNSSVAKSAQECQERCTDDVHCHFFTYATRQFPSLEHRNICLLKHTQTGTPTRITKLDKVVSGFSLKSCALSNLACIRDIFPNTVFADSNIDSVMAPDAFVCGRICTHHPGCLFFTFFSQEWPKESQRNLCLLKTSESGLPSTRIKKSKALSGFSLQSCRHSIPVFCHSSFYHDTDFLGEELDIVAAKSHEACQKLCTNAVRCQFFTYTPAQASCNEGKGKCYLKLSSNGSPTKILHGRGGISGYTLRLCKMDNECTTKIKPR
T1 sequence (P03951 388-625 limits assumed): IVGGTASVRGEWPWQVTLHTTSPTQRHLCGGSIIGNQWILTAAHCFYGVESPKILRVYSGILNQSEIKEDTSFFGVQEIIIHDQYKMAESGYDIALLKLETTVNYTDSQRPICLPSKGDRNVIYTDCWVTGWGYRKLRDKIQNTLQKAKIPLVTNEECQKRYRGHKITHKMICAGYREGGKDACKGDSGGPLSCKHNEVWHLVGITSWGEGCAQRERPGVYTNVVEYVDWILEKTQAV

| SMILES | Efficacy (Coagulation factor XI [1]) [%] | IC50 (Coagulation factor XI [2]) [µM] | other results |
| --- | --- | --- | --- |
| COc1cc(-c2nc3ccccc3c(=O)n2CCCCn2cc(COc3cc(-c4oc5cc(OS(=O)(=O)O)cc(OC)c5c(=O)c4OS(=O)(=O)O)ccc3OS(=O)(=O)O)nn2)ccc1OS(=O)(=O)O | 50 | 216 | – |
| O=c1c2ccccc2nc(-c2cccc(OS(=O)(=O)O)c2)n1CCCn1cc(Cn2c(-c3cccc(OS(=O)(=O)O)c3)nc3ccccc3c2=O)nn1 | 91 | 320 | – |
| O=c1c2ccccc2nc(-c2ccc(OS(=O)(=O)O)cc2)n1CCCCCn1nncc1Cn1c(-c2ccc(OS(=O)(=O)O)cc2)nc2ccccc2c1=O | 94 | – | – |
| CC(=O)Oc1cccc(-c2nc3ccccc3c(=O)n2Cc2cn(CCCCn3c(-c4cccc(OS(=O)(=O)O)c4)nc4ccccc4c3=O)nn2)c1 | – | > 1000 | – |
| COc1cc(OS(=O)(=O)O)cc2oc(-c3ccc(OS(=O)(=O)O)c(OCc4cn(CCCCn5c(-c6cc(OC(C)=O)cc(OS(=O)(=O)O)c6)nc6ccccc6c5=O)nn4)c3)c(OS(=O)(=O)O)c(=O)c12 | 90 | 407 | – |
| O=c1c2ccccc2nc(-c2ccc(OS(=O)(=O)O)cc2)n1Cc1cn(CCn2cc(Cn3c(-c4ccc(OS(=O)(=O)O)cc4)nc4ccccc4c3=O)nn2)nn1 | 98 | 305 | – |
| CC(=O)Oc1cc(OS(=O)(=O)O)cc(-c2nc3ccccc3c(=O)n2CCCCn2cc(Cn3c(-c4cc(OS(=O)(=O)O)cc(OS(=O)(=O)O)c4)nc4ccccc4c3=O)nn2)c1 | 91 | 273 | – |
| COc1cc(OS(=O)(=O)O)cc2oc(-c3ccc(OS(=O)(=O)O)c(OCc4cn(CCCCn5c(-c6cccc(OS(=O)(=O)O)c6)nc6ccccc6c5=O)nn4)c3)c(OS(=O)(=O)O)c(=O)c12 | – | > 1000 | – |
| O=c1c2ccccc2nc(-c2cc(OS(=O)(=O)O)cc(OS(=O)(=O)O)c2)n1CCCCn1cc(Cn2c(-c3cc(OS(=O)(=O)O)cc(OS(=O)(=O)O)c3)nc3ccccc3c2=O)nn1 | – | > 1000 | – |

The remaining compounds from weak to strong by IC50 (Coagulation factor XI [2]), led by results:

| Efficacy (Coagulation factor XI [1]) [%] | IC50 (Coagulation factor XI [2]) [µM] | SMILES | other results |
| --- | --- | --- | --- |
| 93 | 213 | O=c1c2ccccc2nc(-c2cccc(OS(=O)(=O)O)c2)n1CCCCn1cc(Cn2c(-c3cc(OS(=O)(=O)O)cc(OS(=O)(=O)O)c3)nc3ccccc3c2=O)nn1 | – |
| 88 | 182 | COc1cc(-c2nc3ccccc3c(=O)n2CCCCn2cc(Cn3c(-c4cccc(OS(=O)(=O)O)c4)nc4ccccc4c3=O)nn2)ccc1OS(=O)(=O)O | – |
| 88 | 159 | O=c1c2ccccc2nc(-c2ccc(OS(=O)(=O)O)cc2)n1CCCCn1cc(Cn2c(-c3cccc(OS(=O)(=O)O)c3)nc3ccccc3c2=O)nn1 | – |
| 96 | 153 | CC(=O)Oc1cc(OS(=O)(=O)O)cc(-c2nc3ccccc3c(=O)n2CCCCn2cc(Cn3c(-c4cc(O)cc(OS(=O)(=O)O)c4)nc4ccccc4c3=O)nn2)c1 | – |
| 95 | 139 | COc1cc(-c2nc3ccccc3c(=O)n2CCCCn2cc(Cn3c(-c4ccc(OS(=O)(=O)O)c(OC)c4)nc4ccccc4c3=O)nn2)ccc1OS(=O)(=O)O | – |
| 100 | 102 | O=c1c2ccccc2nc(-c2cccc(OS(=O)(=O)O)c2)n1CCCCn1cc(Cn2c(-c3cccc(OS(=O)(=O)O)c3)nc3ccccc3c2=O)nn1 | – |
| 103 | 91 | O=c1c2ccccc2nc(-c2cccc(OS(=O)(=O)O)c2)n1CCCCn1cc(Cn2c(-c3ccc(OS(=O)(=O)O)cc3)nc3ccccc3c2=O)nn1 | Kd (Coagulation factor XI [6]): 91 µM |
| 91 | 82 | O=c1c2ccccc2nc(-c2ccc(OS(=O)(=O)O)cc2)n1CCCCn1cc(Cn2c(-c3ccc(OS(=O)(=O)O)cc3)nc3ccccc3c2=O)nn1 | inhibition [3]: inactive; Kd (Coagulation factor XI [6]): 84 µM; inhibition [8]: inactive; inhibition [9]: inactive; inhibition [10]: inactive; 2aPTT (Plasma): 979 µM |
| 89 | 59 | O=c1c2ccccc2nc(-c2ccc(OS(=O)(=O)O)cc2)n1CCCCCn1cc(Cn2c(-c3ccc(OS(=O)(=O)O)cc3)nc3ccccc3c2=O)nn1 | inhibition [3]: inactive; Kd (Coagulation factor XI [6]): 37 µM; inhibition [8]: inactive; inhibition [9]: inactive; inhibition [10]: inactive; 2aPTT (Plasma): 1062 µM |
| 97 | 52 | O=c1c2ccccc2nc(-c2ccc(OS(=O)(=O)O)cc2)n1CCCCCCn1cc(Cn2c(-c3ccc(OS(=O)(=O)O)cc3)nc3ccccc3c2=O)nn1 | inhibition [3]: inactive; Ratio IC50 (Homo sapiens [4]): 2; Activity (Coagulation factor XI [5]): 6.3%; Kd (Coagulation factor XI [6]): 38 µM; Activity (Coagulation factor XI [7]): 4.2%; inhibition [8]: inactive; inhibition [9]: inactive; inhibition [10]: inactive; Ratio IC50 (Homo sapiens [11]): 5; Activity (HEK293 [12]): 4.9%; 2aPTT (Plasma): 950 µM; inhibition (Coagulation factor XI [13]): Active; inhibition (HEK293 [14]): Active |
